A short description of test [1]: Activity at synthetic biotin-RNA pseudoknot assessed as increase in -1 ribosomal frameshifting efficiency at 250 uM by dual luciferase assay. Summed up: (§1)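 Biotin-pseudoknot template ligated into dual luciferase vector (XhoI/SpeI). Coupled transcription/translation in rabbit reticulocyte lysate with compounds at 250 μM in DMSO; DMSO control. Frameshift efficiency from SDS–PAGE band quantification (100 vs 40 kDa, PhosphorImager) or dual luciferase firefly/Renilla ratio, 10 s reads; fold change = efficiency with compound / without; triplicate runs.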

Test [2] in a line: Activity at synthetic biotin-RNA pseudoknot assessed as increase in -1 ribosomal frameshifting efficiency by rabbit reticulocyte based transcription/translation-coupled assay. Put shortly:
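Concentration series 25 nM to 250 μM in rabbit reticulocyte TNT-coupled assay with biotin-pseudoknot template; biotin at 250 μM as comparator. Frameshifting % from SDS–PAGE autoradiogram, frameshift (100 kDa) vs non-frameshift (40 kDa) protein.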

Test [3] deals with Pea enation mosaic virus-1. Nature of the test: Activity at PEMV RNA pseudoknot assessed as increase in -1 ribosomal frameshifting efficiency at 250 uM by SDS-PAGE based transcription/translation-coupled assay. Summed up: (§2)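 Template carries PEMV pseudoknot in place of biotin-pseudoknot in dual luciferase vector. In vitro TNT-coupled transcription/translation in rabbit reticulocyte lysate, compounds in DMSO (DMSO control). Read-out by SDS–PAGE autoradiography, frameshift (100 kDa) vs non-frameshift (40 kDa) products quantified by PhosphorImager, or by dual luciferase (firefly then Renilla, 10 s each, ratio); luciferase values mean of triplicates.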

The subject of another test is HEK293. Nature of the test: Activity at synthetic biotin-RNA pseudoknot assessed as increase in -1 ribosomal frameshifting efficiency in human HEK293 cells at 250 uM by transcription/translation-coupled assay. Format: cell-based. Put shortly:
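HEK 293 in DMEM, 10% FBS, 1% pen-strep, seeded to 40% confluence, transfected with biotin-pseudoknot dual luciferase construct (50 ng DNA, JetPEI) for 18 h, then compound in DMSO added for a further 18 h. Passive lysis 30 min at room temperature, protein normalised by Bradford (50 μg), firefly/Renilla luciferase ratio read.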

Test [4] can be described thus: Activity at synthetic biotin-RNA pseudoknot assessed as increase in -1 ribosomal frameshifting efficiency at 250 uM by rabbit reticulocyte based transcription/translation-coupled assay. Put shortly:
as §1

The subject of test [5] is Pea enation mosaic virus-1. Briefly: Activity at PEMV RNA pseudoknot assessed as increase in -1 ribosomal frameshifting efficiency at 250 uM by dual luciferase based transcription/translation-coupled assay. Summed up: as §2

Experimental findings from ChEMBL document CHEMBL1144703, “Identification of novel ligands for the RNA pseudoknot that regulate -1 ribosomal frameshifting” (Bioorg Med Chem, 2008) are described below.

Structures are written as SMILES. Active and inactive are the calls of the source. The rule behind the calls is not given here.

Turning to `CSc1ccccc1NC(=O)NCC(=O)OCc1ccccc1`, in test [1], the result was Active. On the same count and under the same terms, the same measure for `CCOC(=O)C(CSCc1ccccc1)NC(=O)Nc1ccc(SC)cc1` (stereo unspecified): “Active”. On to `COC(=O)C(CCCCNC(=O)Nc1cc(F)ccc1F)NS(=O)(=O)c1ccc(C)cc1` (stereo unspecified), for which the Activity result in test [2] is “Dose-dependent effect”; in test [1] it was 18.1%; in test [3], 7.6%; in the test on HEK293 it was 8.05%; in test [4], 13.7%. For the same compound, the result in test [5] was inactive. Turning to `CCOC(=O)c1cccc(NC(=O)N2CCCN2C(=O)c2cccnc2SCCCC#N)c1`, in test [1], the outcome was Active. With `CCOC(=O)N1CCN(C(=O)Nc2ccccc2SC)CC1`, the result in test [1] was Active. The same measure, in the same setting: the same measure for `COC(=O)c1cc(NC(=O)NCCSCc2ccccc2)cc(C(=O)OC)c1`: “Active”.
